Source: ChEMBL document CHEMBL1145212, “Fluorinated diaryl sulfides as serotonin transporter ligands: synthesis, structure-activity relationship study, and in vivo evaluation of fluorine-18-labeled compounds as PET imaging agents” (J Med Chem, 2005)

Columns and labels:
Details in all cases: tested as the 18F-labelled form
[1] = molecular target: Sodium-dependent serotonin transporter (Rattus norvegicus) (UniProt P31652); experiment: Specific binding in rat hypothalamus at 60 min postinjection in vivo; type: functional, organism-based
Sequence of Sodium-dependent serotonin transporter (Rattus norvegicus) (P31652 whole entry): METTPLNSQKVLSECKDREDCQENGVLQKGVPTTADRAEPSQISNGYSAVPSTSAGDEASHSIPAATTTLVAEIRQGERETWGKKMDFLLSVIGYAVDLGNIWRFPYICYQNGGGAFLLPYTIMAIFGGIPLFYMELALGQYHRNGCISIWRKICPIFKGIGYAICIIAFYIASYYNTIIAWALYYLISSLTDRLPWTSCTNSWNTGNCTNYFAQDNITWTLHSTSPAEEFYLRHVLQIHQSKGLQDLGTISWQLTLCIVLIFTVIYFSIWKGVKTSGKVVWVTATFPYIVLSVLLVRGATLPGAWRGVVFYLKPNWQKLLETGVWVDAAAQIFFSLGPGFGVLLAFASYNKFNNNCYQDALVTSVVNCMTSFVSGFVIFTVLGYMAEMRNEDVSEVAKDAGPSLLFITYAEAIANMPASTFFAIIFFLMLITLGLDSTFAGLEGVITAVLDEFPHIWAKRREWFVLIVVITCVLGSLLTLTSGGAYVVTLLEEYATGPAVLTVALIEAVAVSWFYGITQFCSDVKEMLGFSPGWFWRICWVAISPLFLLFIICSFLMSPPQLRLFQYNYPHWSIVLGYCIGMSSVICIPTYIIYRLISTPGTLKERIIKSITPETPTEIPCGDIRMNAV
Summary of the method: (§1)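 Male Sprague-Dawley rats, n=3 per time point, received about 20 µCi of F-18 radioligand in saline iv by tail vein and were killed at 10–120 min. %ID/g was measured with decay and tail-residual correction. Hypothalamic specific binding = (%ID/g hypothalamus − %ID/g cerebellum)/%ID/g cerebellum; mean ± SD.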

[2] = molecular target: Sodium-dependent serotonin transporter (Rattus norvegicus) (UniProt P31652); experiment: Specific binding of [18F]AFA in rat frontal cortex after GBR-12935 treatment; n=3; type: functional, tissue-based
Summary of the method: (§2)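 Rats, three per group, were pretreated iv with blocker at 2 mg/kg in saline, or with saline as control, 10–15 min before tail-vein F-18 radioligand (about 20 µCi). Killed at 60 min and regional %ID/g determined. Specific binding = (region activity − cerebellum activity)/cerebellum activity; mean ± SD.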

Rattus norvegicus [3] = organism: Rattus norvegicus; experiment: Regional uptake of [18F]AFA in striatum of rat pretreated with compound citalopram; n=3; type: functional, organism-based
Summary of the method: (§3)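 Male Sprague-Dawley rats, three per group, received blocker (2 mg/kg iv in saline) or saline only (controls) 10–15 min before about 20 µCi of tail-vein F-18 radioligand. Killed 60 min after tracer. Blood and brain regions weighed and gamma-counted. %ID/g was decay- and tail-corrected; mean ± SD.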

[4] = molecular target: Sodium-dependent serotonin transporter (Rattus norvegicus) (UniProt P31652); experiment: Specific binding of [18F]AFA in rat hypothalamus after nisoxetine treatment; n=3; type: functional, tissue-based; summary of the method: as §2
[5] = molecular target: Sodium-dependent serotonin transporter (Rattus norvegicus) (UniProt P31652); experiment: Specific binding in rat hypothalamus at 30 min postinjection in vivo; type: functional, organism-based; summary of the method: as §1
Rattus norvegicus [6] = organism: Rattus norvegicus; experiment: Regional uptake of [18F]AFA in frontal cortex of rat pretreated with compound citalopram; n=3; type: functional, organism-based; summary of the method: as §3
Rattus norvegicus [7] = organism: Rattus norvegicus; experiment: Regional uptake of [18F]-AFA in blood of rat pretreated with compound GBR-12935; n=3; type: functional, organism-based; summary of the method: as §3
Rattus norvegicus [8] = organism: Rattus norvegicus; experiment: Regional uptake of [18F]AFA in hypothalamus of rat pretreated with compound GBR-12935; n=3; type: functional, organism-based; summary of the method: as §3
Rattus norvegicus [9] = organism: Rattus norvegicus; experiment: Regional uptake of [18F]-AFA in hypothalamus of rat pretreated with compound nisoxetine; n=3; type: functional, organism-based; summary of the method: as §3
[10] = molecular target: Sodium-dependent serotonin transporter (Rattus norvegicus) (UniProt P31652); experiment: Specific binding of [18F]-AFA in rat striatum after nisoxetine treatment; n=3; type: functional, tissue-based; summary of the method: as §2
Rattus norvegicus [11] = organism: Rattus norvegicus; experiment: Regional uptake of [18F]AFA in frontal cortex of rat pretreated with compound nisoxetine; n=3; type: functional, organism-based; summary of the method: as §3
Rattus norvegicus [12] = organism: Rattus norvegicus; experiment: Regional uptake of [18F]AFA in striatum of rat pretreated with compound 7c; n=3; type: functional, organism-based
[13] = molecular target: Sodium-dependent serotonin transporter (Rattus norvegicus) (UniProt P31652); experiment: Specific binding of [18F]AFA in rat hippocampus after GBR-12935 treatment; n=3; type: functional, tissue-based; summary of the method: as §2
[14] = molecular target: Sodium-dependent serotonin transporter (Rattus norvegicus) (UniProt P31652); experiment: Specific binding of [18F]AFA in rat hypothalamus after GBR-12935 treatment; n=3; type: functional, tissue-based; summary of the method: as §2
[15] = molecular target: Sodium-dependent serotonin transporter (Rattus norvegicus) (UniProt P31652); experiment: Specific binding of [18F]AFA in rat hippocampus after citalopram treatment; n=3; type: functional, tissue-based; summary of the method: as §2
Rattus norvegicus [16] = organism: Rattus norvegicus; experiment: Regional uptake of [18F]AFA in blood of rat pretreated with compound 7c; n=3; type: functional, organism-based
[17] = molecular target: Sodium-dependent serotonin transporter (Rattus norvegicus) (UniProt P31652); experiment: Specific binding in rat hypothalamus at 120 min postinjection in vivo; type: functional, organism-based; summary of the method: as §1
Rattus norvegicus [18] = organism: Rattus norvegicus; experiment: Regional uptake of [18F]AFA in hippocampus of rat pretreated with compound GBR-12935; n=3; type: functional, organism-based; summary of the method: as §3
Rattus norvegicus [19] = organism: Rattus norvegicus; experiment: Regional uptake of [18F]AFA in hippocampus of rat pretreated with compound nisoxetine; n=3; type: functional, organism-based; summary of the method: as §3
Rattus norvegicus [20] = organism: Rattus norvegicus; experiment: Regional uptake of [18F]AFA in cerebellum of rat pretreated with compound citalopram; n=3; type: functional, organism-based; summary of the method: as §3
Rattus norvegicus [21] = organism: Rattus norvegicus; experiment: Regional uptake of [18F]AFA in cerebellum of rat pretreated with compound nisoxetine; n=3; type: functional, organism-based; summary of the method: as §3
Rattus norvegicus [22] = organism: Rattus norvegicus; experiment: Regional uptake of [18F]AFA in hypothalamus of rat pretreated with compound 7c; n=3; type: functional, organism-based
Rattus norvegicus [23] = organism: Rattus norvegicus; experiment: Regional uptake of [18F]AFA in blood of rat pretreated with compound nisoxetine; n=3; type: functional, organism-based; summary of the method: as §3
[24] = molecular target: Sodium-dependent serotonin transporter (Rattus norvegicus) (UniProt P31652); experiment: Specific binding in rat hypothalamus at 90 min postinjection in vivo; type: functional, organism-based; summary of the method: as §1
[25] = molecular target: Sodium-dependent serotonin transporter (Rattus norvegicus) (UniProt P31652); experiment: Specific binding in rat hypothalamus at 10 min postinjection in vivo; type: functional, organism-based; summary of the method: as §1
[26] = molecular target: Sodium-dependent serotonin transporter (Rattus norvegicus) (UniProt P31652); experiment: Specific binding of [18F]AFA in rat thalamus after citalopram treatment; n=3; type: functional, tissue-based; summary of the method: as §2
Rattus norvegicus [27] = organism: Rattus norvegicus; experiment: Regional uptake of [18F]AFA in hypothalamus of rat pretreated with compound citalopram; n=3; type: functional, organism-based; summary of the method: as §3
Rattus norvegicus [28] = organism: Rattus norvegicus; experiment: Regional uptake of [18F]-AFA in blood of rat pretreated with compound citalopram; n=3; type: functional, organism-based; summary of the method: as §3
Rattus norvegicus [29] = organism: Rattus norvegicus; experiment: Regional uptake of [18F]-AFA in frontal cortex of rat pretreated with compound 7c; n=3; type: functional, organism-based
[30] = molecular target: Sodium-dependent serotonin transporter (Rattus norvegicus) (UniProt P31652); experiment: Specific binding of [18F]-AFA in rat striatum after citalopram treatment; n=3; type: functional, tissue-based; summary of the method: as §2
Rattus norvegicus [31] = organism: Rattus norvegicus; experiment: Regional uptake of [18F]AFA in thalamus of rat pretreated with compound citalopram; n=3; type: functional, organism-based; summary of the method: as §3
Rattus norvegicus [32] = organism: Rattus norvegicus; experiment: Regional uptake of [18F]AFA in thalamus of rat pretreated with compound nisoxetine; n=3; type: functional, organism-based; summary of the method: as §3
Rattus norvegicus [33] = organism: Rattus norvegicus; experiment: Regional uptake of [18F]AFA in cerebellum of rat pretreated with compound GBR-12935; n=3; type: functional, organism-based; summary of the method: as §3
Rattus norvegicus [34] = organism: Rattus norvegicus; experiment: Regional uptake of [18F]AFA in thalamus of rat pretreated with compound 7c; n=3; type: functional, organism-based
Rattus norvegicus [35] = organism: Rattus norvegicus; experiment: Regional uptake of [18F]AFA in striatum of rat pretreated with compound nisoxetine; n=3; type: functional, organism-based; summary of the method: as §3
Rattus norvegicus [36] = organism: Rattus norvegicus; experiment: Regional uptake of [18F]AFA in frontal cortex of rat pretreated with compound GBR-12935; n=3; type: functional, organism-based; summary of the method: as §3
Rattus norvegicus [37] = organism: Rattus norvegicus; experiment: Regional uptake of [18F]AFA in cerebellum of rat pretreated with compound 7c; n=3; type: functional, organism-based
Rattus norvegicus [38] = organism: Rattus norvegicus; experiment: Regional uptake of [18F]AFA in thalamus of rat pretreated with compound GBR-12935; n=3; type: functional, organism-based; summary of the method: as §3
Rattus norvegicus [39] = organism: Rattus norvegicus; experiment: Regional uptake of [18F]AFA in hippocampus of rat pretreated with compound citalopram; n=3; type: functional, organism-based; summary of the method: as §3
[40] = molecular target: Sodium-dependent serotonin transporter (Rattus norvegicus) (UniProt P31652); experiment: Specific binding of [18F]AFA in rat striatum after GBR-12935 treatment; n=3; type: functional, tissue-based; summary of the method: as §2
[41] = molecular target: Sodium-dependent serotonin transporter (Rattus norvegicus) (UniProt P31652); experiment: Specific binding of [18F]AFA in rat thalamus after GBR-12935 treatment; n=3; type: functional, tissue-based; summary of the method: as §2
[42] = molecular target: Sodium-dependent serotonin transporter (Rattus norvegicus) (UniProt P31652); experiment: Specific binding of [18F]AFA in rat thalamus after nisoxetine treatment; n=3; type: functional, tissue-based; summary of the method: as §2
Rattus norvegicus [43] = organism: Rattus norvegicus; experiment: Regional uptake of [18F]AFA in hippocampus of rat pretreated with compound 7c; n=3; type: functional, organism-based
[44] = molecular target: Sodium-dependent serotonin transporter (Rattus norvegicus) (UniProt P31652); experiment: Specific binding of [18F]AFA in rat frontal cortex after citalopram treatment; n=3; type: functional, tissue-based; summary of the method: as §2
[45] = molecular target: Sodium-dependent serotonin transporter (Rattus norvegicus) (UniProt P31652); experiment: Specific binding of [18F]AFA in rat hippocampus after nisoxetine treatment; n=3; type: functional, tissue-based; summary of the method: as §2
Rattus norvegicus [46] = organism: Rattus norvegicus; experiment: Regional uptake of [18F]-AFA in striatum of rat pretreated with compound GBR-12935; n=3; type: functional, organism-based; summary of the method: as §3
[47] = molecular target: Sodium-dependent serotonin transporter (Rattus norvegicus) (UniProt P31652); experiment: Specific binding of [18F]AFA in rat hypothalamus after citalopram treatment; n=3; type: functional, tissue-based; summary of the method: as §2
[48] = molecular target: Sodium-dependent serotonin transporter (Rattus norvegicus) (UniProt P31652); experiment: Specific binding of [18F]AFA in rat frontal cortex after nisoxetine treatment; n=3; type: functional, tissue-based; summary of the method: as §2

## CN(C)Cc1ccccc1Sc1ccc(F)cc1N
[1]
  Specific binding: 4.09 %ID/g
[2]
  Specific binding: 2.81 %ID/g
Rattus norvegicus [3]
  Uptake: 0.1 %ID/g
[4]
  Specific binding: 3.82 %ID/g
[5]
  Specific binding: 2.23 %ID/g
Rattus norvegicus [6]
  Uptake: 0.11 %ID/g
Rattus norvegicus [7]
  Uptake: 0.09 %ID/g
Rattus norvegicus [8]
  Uptake: 0.43 %ID/g
Rattus norvegicus [9]
  Uptake: 0.48 %ID/g
[10]
  Specific binding: 2.45 %ID/g
Rattus norvegicus [11]
  Uptake: 0.36 %ID/g
Rattus norvegicus [12]
  Uptake: 0.12 %ID/g
[13]
  Specific binding: 2.21 %ID/g
[14]
  Specific binding: 4.3 %ID/g
[15]
  Specific binding: 0.81 %ID/g
Rattus norvegicus [16]
  Uptake: 0.07 %ID/g
[17]
  Specific binding (dimensionless ratio): 4.92
Rattus norvegicus [18]
  Uptake: 0.28 %ID/g
Rattus norvegicus [19]
  Uptake: 0.28 %ID/g
Rattus norvegicus [20]
  Uptake: 0.06 %ID/g
Rattus norvegicus [21]
  Uptake: 0.09 %ID/g
Rattus norvegicus [22]
  Uptake: 0.13 %ID/g
Rattus norvegicus [23]
  Uptake: 0.1 %ID/g
[24]
  Specific binding (dimensionless ratio): 5.61
[25]
  Specific binding: 0.89 %ID/g
[26]
  Specific binding: 0.98 %ID/g
Rattus norvegicus [27]
  Uptake: 0.1 %ID/g
Rattus norvegicus [28]
  Uptake: 0.08 %ID/g
Rattus norvegicus [29]
  Uptake: 0.14 %ID/g
[30]
  Specific binding: 0.6 %ID/g
Rattus norvegicus [31]
  Uptake: 0.13 %ID/g
Rattus norvegicus [32]
  Uptake: 0.47 %ID/g
Rattus norvegicus [33]
  Uptake: 0.09 %ID/g
Rattus norvegicus [34]
  Uptake: 0.15 %ID/g
Rattus norvegicus [35]
  Uptake: 0.31 %ID/g
Rattus norvegicus [36]
  Uptake: 0.33 %ID/g
Rattus norvegicus [37]
  Uptake: 0.06 %ID/g
Rattus norvegicus [38]
  Uptake: 0.36 %ID/g
Rattus norvegicus [39]
  Uptake: 0.11 %ID/g
[40]
  Specific binding: 2.56 %ID/g
[41]
  Specific binding: 4.57 %ID/g
[42]
  Specific binding: 3.53 %ID/g
Rattus norvegicus [43]
  Uptake: 0.13 %ID/g
[44]
  Specific binding: 0.64 %ID/g
[45]
  Specific binding: 1.96 %ID/g
Rattus norvegicus [46]
  Uptake: 0.28 %ID/g
[47]
  Specific binding: 0.65 %ID/g
[48]
  Specific binding: 2.88 %ID/g
